Results as given in ChEMBL document CHEMBL2086386, “Potent and orally efficacious benzothiazole amides as TRPV1 antagonists” (Bioorg Med Chem Lett, 2012).
In brackets after ≈: the same amount, converted by molar mass. Activity calls are given as the source filed them.

Tests used:
[1] = biological target: Transient receptor potential cation channel subfamily V member 1 (Homo sapiens, UniProt Q8NER1); test: Antagonist activity at human recombinant TRPV1 receptor assessed as inhibition of capsaicin-induced calcium uptake by FLIPR assay; type: functional
Summary of the method: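 Whole-cell fluorescence imaging assay (FLIPR II) of the rise in intracellular Ca2+ on capsaicin addition. Inhibition by the test compound is quantified.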

[2] = Aqueous solubility of the compound in sodium phosphate buffer at pH 7.4; type: physicochemical
Summary of the method: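 Solubility measured in 0.1 M sodium phosphate buffer.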

[3] = Intrinsic clearance in human liver microsomes assessed per mg of protein; type: ADME, Microsome; details: read-out: CLH
[4] = Clearance in rat hepatocytes assessed as per 10^6 cells; type: ADME, cell-based, Hepatocyte; details: read-out: CLH
Rattus norvegicus [5] = test: Analgesic activity against carrageenan-induced thermal hyperalgesia in Sprague-Dawley rat assessed as paw withdrawal latency at 100 umol/kg, po after 30 mins after 3 hrs; type: functional
Summary of the method: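 Male Sprague-Dawley rats (125-200 g), groups of 7. Under isoflurane, 100 µl of 1% carrageenan is injected subcutaneously into the plantar left hind paw, and testing is done 3 h later. After 30 min acclimation on a 30 °C glass surface, radiant heat is focused on the affected paw. Withdrawal latency is the mean of two trials about 5 min apart, with a 20 s cut-off. Naïve rats serve as controls. Single oral dose.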

[6] = Half life in iv dosed Sprague-Dawley rat; type: ADME, organism-based; details: in vivo
[7] = biological target: Transient receptor potential cation channel subfamily V member 1 (Rattus norvegicus) (UniProt O35433); test: Binding affinity to rat TRPV1 at 1 uM
[8] = Oral bioavailability in Sprague-Dawley rat; type: ADME, organism-based; details: in vivo
Rattus norvegicus [9] = test: Analgesic activity against capsaicin-induced thermal hyperalgesia in Sprague-Dawley rat assessed as paw withdrawal latency at 90 umol/kg, po after 30 mins; type: functional
Summary of the method: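 Male Sprague-Dawley rats (125-200 g), groups of 7, acclimatized at least 3 days and tested in the light phase. Capsaicin 10 μg/5 μL is injected intradermally into the plantar left hind paw of restrained rats. Heat hyperalgesia is read 30 min later as radiant-heat paw withdrawal latency on a 30 °C glass surface: two trials about 5 min apart, averaged, 20 s cut-off. Naïve rats serve as controls. Single oral dose.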

Rattus norvegicus [10] = test: Toxicity in Sprague-Dawley rat assessed as effect on body temperature at 100 umol/kg, po; type: organism-based; details: in vivo

Transient receptor potential cation channel subfamily V member 1, sequence (Q8NER1 whole entry): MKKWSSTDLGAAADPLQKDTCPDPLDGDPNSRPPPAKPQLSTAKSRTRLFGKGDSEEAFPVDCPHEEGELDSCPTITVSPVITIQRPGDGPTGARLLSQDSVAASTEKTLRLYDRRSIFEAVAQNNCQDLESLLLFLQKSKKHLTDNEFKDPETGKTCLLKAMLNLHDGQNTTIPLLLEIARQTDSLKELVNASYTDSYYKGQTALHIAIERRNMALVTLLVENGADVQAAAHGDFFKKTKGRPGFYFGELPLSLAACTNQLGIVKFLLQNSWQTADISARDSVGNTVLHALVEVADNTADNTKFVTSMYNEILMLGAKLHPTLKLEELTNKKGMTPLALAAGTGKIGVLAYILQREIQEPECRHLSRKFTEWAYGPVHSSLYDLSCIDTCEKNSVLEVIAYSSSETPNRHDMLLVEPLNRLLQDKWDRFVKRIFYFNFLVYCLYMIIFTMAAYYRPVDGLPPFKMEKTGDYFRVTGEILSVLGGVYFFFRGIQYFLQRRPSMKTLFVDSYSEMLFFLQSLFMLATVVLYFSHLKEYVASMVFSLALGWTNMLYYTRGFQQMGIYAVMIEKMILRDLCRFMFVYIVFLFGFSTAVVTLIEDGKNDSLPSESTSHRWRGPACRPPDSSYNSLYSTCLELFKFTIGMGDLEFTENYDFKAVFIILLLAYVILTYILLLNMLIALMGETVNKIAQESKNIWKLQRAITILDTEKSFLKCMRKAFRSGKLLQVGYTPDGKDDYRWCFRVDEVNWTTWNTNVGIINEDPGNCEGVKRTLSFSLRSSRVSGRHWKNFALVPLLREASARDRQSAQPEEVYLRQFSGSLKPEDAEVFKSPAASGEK
Transient receptor potential cation channel subfamily V member 1 (Rattus norvegicus), sequence (O35433 whole entry): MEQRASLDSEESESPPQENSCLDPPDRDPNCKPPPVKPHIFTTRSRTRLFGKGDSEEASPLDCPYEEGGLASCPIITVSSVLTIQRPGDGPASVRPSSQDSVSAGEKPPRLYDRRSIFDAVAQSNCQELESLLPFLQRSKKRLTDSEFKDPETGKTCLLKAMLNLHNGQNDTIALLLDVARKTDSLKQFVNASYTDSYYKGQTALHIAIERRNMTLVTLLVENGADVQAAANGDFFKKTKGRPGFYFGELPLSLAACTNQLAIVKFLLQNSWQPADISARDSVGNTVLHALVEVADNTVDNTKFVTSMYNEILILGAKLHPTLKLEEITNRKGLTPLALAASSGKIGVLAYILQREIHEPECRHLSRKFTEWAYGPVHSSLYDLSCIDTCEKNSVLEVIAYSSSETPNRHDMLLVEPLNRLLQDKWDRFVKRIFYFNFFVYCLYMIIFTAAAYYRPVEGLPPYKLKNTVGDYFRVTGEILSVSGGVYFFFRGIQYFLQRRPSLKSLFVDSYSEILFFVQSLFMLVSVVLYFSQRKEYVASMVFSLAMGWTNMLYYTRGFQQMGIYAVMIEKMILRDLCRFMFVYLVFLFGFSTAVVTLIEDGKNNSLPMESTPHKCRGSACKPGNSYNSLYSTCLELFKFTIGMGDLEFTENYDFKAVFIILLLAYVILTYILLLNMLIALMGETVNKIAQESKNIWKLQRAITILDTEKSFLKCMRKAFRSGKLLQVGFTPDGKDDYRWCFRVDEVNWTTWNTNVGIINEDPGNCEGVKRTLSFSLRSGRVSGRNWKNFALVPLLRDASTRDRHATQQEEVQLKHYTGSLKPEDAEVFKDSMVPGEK

Compound	IC50 [1]	solubility [2]	also measured
CC(C)(C)Oc1cccc(C(=O)Nc2ccc3sc(CO)nc3c2)c1	1070 nM	181 µM (≈ 64.5 µg/mL)	
CCN(CC)Cc1ccc(C(=O)Nc2ccc3sc(CO)nc3c2)cc1	> 10000 nM	5160 µM (≈ 1910 µg/mL)	
Cc1cc(Cl)ccc1C(=O)Nc1ccc2sc(CO)nc2c1	85.9 nM	7 µM (≈ 2.33 µg/mL)	hepatocyte CLint [4]: 17 µL/min/1e6 cells
O=S(=O)(Nc1ccc(C(F)(F)F)cc1)c1ccc2sc(CO)nc2c1	5570 nM		
Cn1nc(C(F)(F)F)cc1C(=O)Nc1ccc2sc(CO)nc2c1	157 nM	14 µM (≈ 4.99 µg/mL)	microsomal CLint [3]: 9 µL/min/mg
O=C(Nc1ccc2sc(CO)nc2c1)c1ccc(C(F)(F)F)nc1		61 µM (≈ 21.6 µg/mL)	microsomal CLint [3]: 13 µL/min/mg
O=S(=O)(Nc1ccc2sc(CO)nc2c1)c1ccc(Br)cc1	> 10000 nM		
Cc1ccc(-c2cc(C(F)(F)F)nn2-c2ccc(S(N)(=O)=O)cc2)cc1 [CELECOXIB]			Activity (Rattus norvegicus [5]): 35%
CC(C)(C)c1ccc(C(=O)Nc2ccc3sc(CN)nc3c2)cc1	987 nM		
O=C(Nc1ccc2sc(CO)nc2c1)c1ccc(CN2CCOCC2)cc1	> 10000 nM	419 µM (≈ 161 µg/mL)	microsomal CLint [3]: 13 µL/min/mg
CC(C)(C)c1ccc(NC(=O)c2ccc3sc(CO)nc3c2)cc1	> 10000 nM		
CC(=O)NCc1nc2cc(NC(=O)c3ccc(C(C)(C)C)cc3)ccc2s1	2410 nM		
CC(C)(C)c1ccc(CNc2ccc3sc(CO)nc3c2)cc1	833 nM		
O=C(Nc1ccc2sc(CO)nc2c1)c1ccc(N2CCCCC2)nc1		4 µM (≈ 1.47 µg/mL)	
O=C(Nc1ccc2sc(CO)nc2c1)C1CCC(C(F)(F)F)CC1 (stereo not drawn)	> 10000 nM	77 µM (≈ 27.6 µg/mL)	
CCOCc1ccc(C(=O)Nc2ccc3sc(CO)nc3c2)cc1	489 nM	37 µM (≈ 12.7 µg/mL)	microsomal CLint [3]: 24 µL/min/mg
Cc1cc(OC(C)C)ccc1C(=O)Nc1ccc2sc(CO)nc2c1		9 µM (≈ 3.21 µg/mL)	hepatocyte CLint [4]: 12 µL/min/1e6 cells
CC(C)(C)c1ccc(C(=O)Nc2ccc3sc(CNS(C)(=O)=O)nc3c2)cc1	708 nM		
Cc1ccc(CCNC(=O)c2ccc3sc(CO)nc3c2)cc1	1610 nM		
C#Cc1ccc(C(=O)Nc2ccc3sc(CO)nc3c2)cc1	175 nM	25 µM (≈ 7.71 µg/mL)	
CC(O)c1nc2cc(NC(=O)c3ccc(C(C)(C)C)cc3)ccc2s1 (racemic)	223 nM		

The remaining compounds from weak to strong by IC50 [1], led by results:

IC50 [1]	solubility [2]	Compound	also measured
68.2 nM	3 µM (≈ 0.956 µg/mL)	O=C(Nc1ccc2sc(CO)nc2c1)c1ccc(Cl)cc1	microsomal CLint [3]: 14 µL/min/mg; hepatocyte CLint [4]: 66 µL/min/1e6 cells
52.3 nM	10 µM (≈ 3.77 µg/mL)	Cc1cc(Br)ccc1C(=O)Nc1ccc2sc(CO)nc2c1	half-life [6]: 2.4 h; hepatocyte CLint [4]: 24 µL/min/1e6 cells; Activity [7]: Active; bioavailability [8]: 53%; Activity (Rattus norvegicus [9]): 72%; Activity (Rattus norvegicus [5]): 35%; Activity (Rattus norvegicus [10]): Non-toxic
52.2 nM	11 µM (≈ 4.08 µg/mL)	CC(C)(C)OCc1ccc(C(=O)Nc2ccc3sc(CO)nc3c2)cc1	
41 nM	9 µM (≈ 3.45 µg/mL)	O=C(Nc1ccc2sc(CO)nc2c1)c1ccc(OCC(F)(F)F)nc1	
33.4 nM	38 µM (≈ 13 µg/mL)	CC(C)Oc1ccc(C(=O)Nc2ccc3sc(CO)nc3c2)cc1	microsomal CLint [3]: 12 µL/min/mg; hepatocyte CLint [4]: 57 µL/min/1e6 cells
27 nM	2.2 µM (≈ 0.714 µg/mL)	Cc1nc2cc(NC(=O)c3ccc(C(C)(C)C)cc3)ccc2s1	
26.5 nM	5 µM (≈ 1.82 µg/mL)	O=C(Nc1ccc2sc(CO)nc2c1)c1ccc(Br)cc1	hepatocyte CLint [4]: 54 µL/min/1e6 cells
11.9 nM		O=C(Nc1ccc2sc(CO)nc2c1)c1ccc(C(F)(F)F)cc1	
9.8 nM	64 µM (≈ 22.8 µg/mL)	CC(C)(C)Oc1ccc(C(=O)Nc2ccc3sc(CO)nc3c2)cc1	microsomal CLint [3]: 19 µL/min/mg
3.7 nM	6 µM (≈ 2.04 µg/mL)	CC(C)(C)c1ccc(C(=O)Nc2ccc3sc(CO)nc3c2)cc1	microsomal CLint [3]: 57 µL/min/mg
